In ChEMBL document CHEMBL1142298, “Synthesis and dopamine receptor affinities of N-alkyl-11-hydroxy-2-methoxynoraporphines: N-alkyl substituents determine D1 versus D2 receptor selectivity” (J Med Chem, 2008) one finds Ki and Ratio Ki data, which are given here for six compounds.

The target of one assay is D(2) dopamine receptor (Rattus norvegicus, UniProt P61169). Kind of assay: Displacement of [3H]neomonapride from dopamine D2 receptor in rat striatum. In outline:
(§1)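 Competitive radioligand binding on membrane homogenates prepared from rat striatum tissue, following a previously published procedure.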
On the technique in general: Loss of bound radioactivity is the signal in a displacement assay; it reports binding, not function.

The target in the next assay is D(1A) dopamine receptor (Rattus norvegicus, UniProt P18901). Briefly: Displacement of [3H]SCH-23390 from dopamine D1 receptor in rat striatum. In a few lines:
as §1

For another assay, the species on record is Rattus norvegicus. Briefly: Selectivity ratio of rat dopamine D2 receptor to rat dopamine D1 receptor.

D(2) dopamine receptor, sequence (P61169 whole entry): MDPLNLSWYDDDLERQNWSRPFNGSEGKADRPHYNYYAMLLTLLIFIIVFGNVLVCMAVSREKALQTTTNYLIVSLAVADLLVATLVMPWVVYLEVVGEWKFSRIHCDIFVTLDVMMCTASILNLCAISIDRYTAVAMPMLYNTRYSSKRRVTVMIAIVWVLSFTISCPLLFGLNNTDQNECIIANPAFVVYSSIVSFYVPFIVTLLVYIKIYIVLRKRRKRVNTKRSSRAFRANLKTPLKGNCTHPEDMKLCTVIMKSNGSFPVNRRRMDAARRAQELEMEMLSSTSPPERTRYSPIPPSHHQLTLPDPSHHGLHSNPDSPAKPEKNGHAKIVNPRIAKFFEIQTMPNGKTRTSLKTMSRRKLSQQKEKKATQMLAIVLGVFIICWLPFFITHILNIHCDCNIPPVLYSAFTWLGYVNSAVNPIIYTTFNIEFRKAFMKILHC
D(1A) dopamine receptor, sequence (P18901 whole entry): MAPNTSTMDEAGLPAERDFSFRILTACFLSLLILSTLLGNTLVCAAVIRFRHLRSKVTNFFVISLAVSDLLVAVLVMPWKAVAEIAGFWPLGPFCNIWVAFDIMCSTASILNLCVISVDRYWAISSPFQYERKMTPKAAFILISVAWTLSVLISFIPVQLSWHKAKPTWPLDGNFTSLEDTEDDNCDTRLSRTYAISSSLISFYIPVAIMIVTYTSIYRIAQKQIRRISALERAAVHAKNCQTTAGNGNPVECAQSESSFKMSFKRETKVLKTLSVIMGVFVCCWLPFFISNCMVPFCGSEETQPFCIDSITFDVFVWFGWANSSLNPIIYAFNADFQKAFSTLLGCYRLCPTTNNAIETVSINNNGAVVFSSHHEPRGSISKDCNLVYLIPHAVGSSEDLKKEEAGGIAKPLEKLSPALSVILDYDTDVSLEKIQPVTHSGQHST

One may read the Ki as the dissociation constant of the complex between target and ligand, obtained from inhibition or displacement. Low values mean higher affinity, high ones lower affinity. As for `CCN1CCc2cc(OC)cc3c2[C@H]1Cc1cccc(O)c1-3`, the figures for the Ki on D(2) dopamine receptor and on D(1A) dopamine receptor were 28 nM and 130 nM, respectively. Also, the Ratio Ki in the assay filed under Rattus norvegicus worked out at 4.6.

For the compound `CCCN1CCc2cc(OC)cc3c2[C@H]1Cc1ccc(O)c(O)c1-3`, the Ki at D(2) dopamine receptor amounted to 1.3 nM; on D(1A) dopamine receptor, 6450 nM. Besides, in the assay filed under Rattus norvegicus, the Ratio Ki was 4860.

Regarding `COc1cc2c3c(c1)-c1c(ccc(O)c1O)C[C@H]3N(C)CC2`, the Ki on D(2) dopamine receptor was 3.5 nM; at D(1A) dopamine receptor, > 10000 nM. Besides, the Ratio Ki in the assay filed under Rattus norvegicus is > 2860.

With `CN1CCc2cccc3c2[C@H]1Cc1cccc(O)c1-3`, the Ki was 108 nM at D(2) dopamine receptor and 26.5 nM at D(1A) dopamine receptor. Further, the Ratio Ki in the assay filed under Rattus norvegicus was 0.24.

`COc1cc2c3c(c1)-c1c(O)cccc1C[C@H]3N(C)CC2`: the Ki was 235 nM at D(2) dopamine receptor and 46 nM at D(1A) dopamine receptor. For the same compound, the Ratio Ki in the assay filed under Rattus norvegicus turned out to be 0.19.

In the case of `CCCCN1CCc2cc(OC)cc3c2[C@H]1Cc1cccc(O)c1-3`, the Ki at D(2) dopamine receptor and at D(1A) dopamine receptor was > 10000 nM each time.
